Shown are actives, neighbours in structure and some others; about 3.7% of the full set was active somewhere.
KCNK3 block – human KCNK3 channel inhibition, primary screen; actives 0.84% (n = 340,000); CHO-KCNK3 thallium flux, FluxOR fluorescence; stronger effect = lower value; B-score at 10 µM; AID 602410;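 active means B-score under library mean minus 4 SD, starting fluorescence ratio at most library mean plus 5 SD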;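 further: more negative B-score means stronger inhibition of thallium flux through KCNK3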
KCNK9 block – inhibitors of human KCNK9 two-pore domain potassium channel; Q9NPC2; HEK293 KCNK9, FluxOR thallium flux fluorescence; stronger effect = lower value; B-score at 10 µM; actives 1.2% (n = 310,000); AID 488922;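 active means ratio B-score over 3 SD below the library mean, with starting fluorescence within 5 SD of its mean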;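 further: negative B-score means less thallium flux so channel inhibition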
KCNQ1 inh – inhibitors of human KCNQ1 potassium channel | P51787 | CHO-K1 KCNQ1, FluxOR thallium flux fluorescence; stronger effect = higher value | B-score at 10 µM | actives 1.3% (n = 310,000);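 active means compounds whose thallium flux B-score, printed positive for inhibition, exceeds three library SD while starting fluorescence stays within three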;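 further: channel opened by potassium depolarization with thallium stimulus after 20 min compound exposure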
KCNQ1 act – potentiators or activators of human KCNQ1 potassium channel; P51787; CHO-K1 KCNQ1, thallium flux FluxOR fluorescence; stronger effect = higher value; B-score at 10 µM; actives 0.35% (n = 310,000); AID 2648;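 active means fluorescence ratio B-score, a plate-corrected score, at least three library SD, with initial intensity B-score within 5 SD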
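Schedule – 37 °C overnight plating, 90-min dark dye load, 20-min compound pretreatment · System – stable KCNQ1 CHO-K1 line · Probe or stimulus – thallium- and potassium-containing depolarizing buffer · Measured by – kinetic FluxOR fluorescence, 10 s baseline plus 110 s post-stimulus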
hERG protect – shields human hERG channel from block by proarrhythmic agents; Q12809; AID 1511; actives 0.51% (n = 310,000); activation (rescue from dofetilide block), less the hit threshold, % at 10 µM; CHO-hERG, FluxOR thallium flux, dofetilide IC70 present;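 active means activation above the mean of controls blocked by dofetilide plus 5 SD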;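 further: thallium influx through hERG after potassium depolarization seen as dye fluorescence rise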
Kir21 block – Kir2.1 (mouse) channel inhibition; P35561; HEK293-Kir2.1, FluxOR thallium flux fluorescence; stronger effect = lower value; B-score at 10 µM; actives 0.85% (n = 310,000);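 active means fluorescence ratio B-score at or below minus 3 SD of library scores, with starting-brightness B-score within 2 SD, cut at about -4.2 in these data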;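 further: channel flux triggered by added potassium and thallium sulfate stimulus; B-score of peak minus minimum fluorescence over baseline after thallium stimulus; more negative B-score means stronger Kir2.1 block with less thallium influx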
Target sequence (P35561 whole entry, looked up): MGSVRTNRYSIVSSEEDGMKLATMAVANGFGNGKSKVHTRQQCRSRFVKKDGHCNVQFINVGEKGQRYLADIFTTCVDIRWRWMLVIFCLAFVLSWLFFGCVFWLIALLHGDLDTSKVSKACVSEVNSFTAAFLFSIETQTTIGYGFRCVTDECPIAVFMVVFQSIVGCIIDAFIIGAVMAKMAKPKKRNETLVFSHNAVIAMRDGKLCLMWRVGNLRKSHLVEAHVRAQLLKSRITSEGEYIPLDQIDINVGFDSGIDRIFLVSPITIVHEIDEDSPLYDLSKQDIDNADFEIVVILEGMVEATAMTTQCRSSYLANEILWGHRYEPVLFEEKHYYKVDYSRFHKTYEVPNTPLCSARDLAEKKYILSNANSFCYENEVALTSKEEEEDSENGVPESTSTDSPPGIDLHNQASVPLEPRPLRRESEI
Starred values were filed as active, the others as inactive; i = inactive; · = no result given.

SMILES | KCNK3 block | KCNK9 block | KCNQ1 inh | KCNQ1 act | hERG protect | Kir21 block
O=C(Nc1ccc(Cl)c([N+](=O)[O-])c1)C(Sc1ccccc1)c1ccccc1 (stereo not drawn) | i | i | 11* | i | -17 | 1.4
COc1ccc2c(c1)-c1nc(/N=C/c3c(O)ccc4ccccc34)sc1CC2 | i | i | 11* | i | -10 | 0.02
COc1ccccc1-c1nc2cc3ccccc3cc2nc1-c1ccccc1 | i | i | 9* | i | -7 | -0.68
COc1ccccc1C(C#N)c1cccc(Cl)n1 (stereo not drawn) | i | i | i | i | -13 | 0.28
CCNC(=S)N/N=C1\C(=O)c2cccc3cccc1c23 | i | i | i | 9* | 7.9* | 1.5
O=C(OCC(=O)N1CCN(c2ccccc2)CC1)c1cccc(Cl)c1 | i | i | i | i | -10 | 0
CCOC(=O)c1[nH]c(C)c(C(=O)OCCOc2cccc(C)c2)c1C | i | i | i | i | -6 | -1.8
Cc1ccc(S(=O)(=O)N2[C@@H](c3ccc(Cl)cc3)C(C(=O)O)=CC[C@H]2c2cccs2)cc1 | i | · | · | · | · | ·
COCCOC(=O)c1c(C)oc2ccc(OCC=C(C)C)cc12 | -9.1* | i | i | i | -1 | 0.31
COc1ccc(N2CCN(C(=O)COC(=O)CNC(=O)c3ccc(C)cc3)CC2)cc1 | i | i | i | i | -9 | 0.01
C=CCn1c(SCC(=O)Nc2sccc2C(N)=O)nc2ccc(Cl)cc2c1=O | i | i | i | i | -4 | 0
CN(C)CCCN(C(=O)c1ccc2c(c1)OCCO2)c1nc2cc3c(cc2s1)OCO3 | i | i | i | i | -8 | -3.7
CCOc1ccc(NC(=O)CN(c2ccc([N+](=O)[O-])cc2)S(=O)(=O)c2ccccc2)cc1 | i | i | 6* | i | -9 | 0.01
Cc1ccc(C(=O)Nc2nc(-c3ccccn3)cs2)o1 | i | i | i | i | -7 | -2.1
CNCc1ccccc1Sc1ccc(O)c(O)c1 | i | i | i | i | -2 | -6.5*
COC(=O)c1cc(=O)n(-c2ccccc2)c(=Nc2ccccc2)s1 | i | i | i | i | -10 | -0.55
COc1cc(CNC(C)(C)CO)cc(Br)c1OCc1ccc(Cl)cc1Cl | i | -6.6* | i | i | -27 | -10*
C=C(C)CSc1cc(C)c(C#N)c2nc3ccccc3n12 | i | i | 6* | i | -25 | -0.89
N#Cc1cccc(NC(=O)c2ccccc2C(=O)O)c1 | i | i | i | i | -7 | -1
O=C(/C=C/c1cccc(F)c1)NC1CCN(Cc2ccccc2)CC1 | i | i | i | i | -11 | -4.7*
COc1ccc(C(=S)N2CCOCC2)cc1OC(=O)c1ccccc1 | i | i | i | i | -6 | -1.6
COc1cccc2sc(Nc3nc(-c4ccccn4)cs3)nc12 | i | -6.9* | i | 33* | 24* | -0.65
O=C1c2cccc3c([N+](=O)[O-])ccc(c23)C(=O)N1O | i | i | 8* | i | -23 | -3.4
CCCCN(C(=O)c1ccc(-c2ccc([N+](=O)[O-])cc2)o1)c1c(N)n(CC(C)C)c(=O)[nH]c1=O | i | · | · | · | · | ·
CN(C)c1ccc(C(c2ccc(N(C)C)cc2)c2ccc([N+](=O)[O-])cc2)cc1 | i | -7.8* | i | i | -8 | 0.07
SMILES | KCNK3 block | KCNK9 block | KCNQ1 inh | KCNQ1 act | hERG protect | Kir21 block
O=C(COc1ccc(Br)cc1Br)NNC(=O)c1cccs1 | i | i | i | i | -4 | -0.53
Cc1ccc(NC(=O)CSCC(=O)N(C)CC(=O)Nc2cccc(F)c2)cc1 | i | i | i | i | -8 | -1.2
NS(=O)(=O)c1ccc(NC(=S)Nc2ccc(OCc3ccccc3)cc2)cc1 | i | i | i | 30* | -4 | 2.5
COc1ccc2[nH]c(C(=O)N/N=C/c3ccccc3OC)cc2c1 | i | i | i | i | -10 | 0.54
S=C(NNC(=S)Nc1ccccc1)Nc1ccccc1 | i | i | i | i | -3 | -0.47
NC(=O)CC(NC(=O)c1ccccc1)c1ccc(N2CCC(Cc3ccccc3)CC2)c([N+](=O)[O-])c1 (stereo not drawn) | i | -6.8* | i | i | -17 | -2.1
OCCN1CCN(CC#CCC(c2ccccc2)c2ccccc2)CC1 | i | i | i | i | -4 | -5.7*
Cc1cccc(N2CCN(Cc3nc(CC4CC4)no3)CC2)n1 | i | i | i | i | -10 | 1.6
Cc1ccc(S(=O)(=O)N2C(=O)CCC2C(=O)O/N=C(\N)c2ccccc2)cc1 (stereo not drawn) | i | i | i | i | -10 | 0.09
Cc1cc(NC(=O)CSc2nc(-c3ccccc3Cl)nc3c2c(=O)n(C)c(=O)n3C)no1 | i | i | i | i | 5.4* | -0.01
CN(Cc1ccccc1N1CCCC1)C(=O)c1cc2ccccc2o1 | -11* | · | · | · | · | ·
CN(C)CCCN(C(=O)c1ccc2c(c1)CCCC2)c1nc2ccc(Cl)cc2s1 | i | i | i | i | -22 | -4.3*
CC1CCN(CCCOc2ccc(OCc3ccccc3)cc2)CC1 | i | i | i | i | -14 | -7.2*
CCOc1ccc(CCNC(=O)c2ccc(OCc3c(C)noc3C)cc2)cc1OCC | i | i | i | i | -4 | 0.51
CSc1ccc(CN(C)Cc2cc(=O)oc3c(C)c(C)ccc23)cc1 | i | i | 7* | i | -15 | -0.5
CCN1CCN(C(=O)c2ccc3c(c2)c(C)c(C)n3Cc2ccccc2)CC1 | i | i | i | i | -11 | -0.92
CN(CC(=O)N(CCO)Cc1ccccc1)S(=O)(=O)c1ccc2c(c1)c(=O)n(C)c(=O)n2C | i | i | i | i | -12 | 1.7
O=C(COc1ccc(F)cc1F)Nc1cccnc1 | i | i | i | i | -6 | 2
COc1ccc(CNC(=O)C(C)OC(=O)CCN2C(=O)C3CC=CCC3C2=O)cc1 (stereo not drawn) | i | i | i | i | -16 | -0.22
O=Cc1ccc(N2N=C(c3ccccc3)CC2c2ccccc2)cc1 (stereo not drawn) | i | i | 8* | i | -14 | 0.08
Cc1ccc(NC(=O)c2cc3ccccc3oc2=N)cc1 | i | i | i | i | -5 | 0.66
COc1ccc(/C=N/NC(=O)c2ccc3nc[nH]c3c2)c(OC)c1OC | i | i | i | i | 2 | -1.4
